Experiment [1] concerns Mus musculus. The experiment in a line: Mean survival time of the treated mice (Mus musculus) beyond that of the control animals against Plasmodium berghei at dose 160 (mg/kg); Experiment I. In kind it is functional.
Experiment [2] has as its system Mus musculus. The experiment in a line: Mean survival time of the treated mice (Mus musculus) beyond that of the control animals against Plasmodium berghei at dose 160 (mg/kg); Experiment II. It is filed as functional.
Experiment [3] relates to Mus musculus. The experiment in a line: Mean survival time of the treated mice (Mus musculus) beyond that of the control animals against Plasmodium berghei at dose 20(mg/kg); Experiment I. It is filed as functional.
In experiment [4] the test system is Mus musculus. The experiment in a line: Mean survival time of the treated mice (Mus musculus) beyond that of the control animals against Plasmodium berghei at dose 20(mg/kg); Experiment II. It is filed as functional.
Experiment [5] deals with Mus musculus. The experiment in a line: Mean survival time of the treated mice (Mus musculus) beyond that of the control animals against Plasmodium berghei at dose 320(mg/kg); Experiment I. It is filed as functional.
Experiment [6] deals with Mus musculus. The experiment in a line: Mean survival time of the treated mice (Mus musculus) beyond that of the control animals against Plasmodium berghei at dose 320(mg/kg); Survival beyond 60 days is considered curative; Experiment II; active(A). It is filed as functional.
Experiment [7] concerns Mus musculus. The experiment in a line: Mean survival time of the treated mice (Mus musculus) beyond that of the control animals against Plasmodium berghei at dose 40(mg/kg); Experiment I. It is filed as functional.
In experiment [8] the test system is Mus musculus. The experiment in a line: Mean survival time of the treated mice (Mus musculus) beyond that of the control animals against Plasmodium berghei at dose 40(mg/kg); Experiment II. In kind it is functional.
The test system of experiment [9] is Mus musculus. The experiment in a line: Mean survival time of the treated mice (Mus musculus) beyond that of the control animals against Plasmodium berghei at dose 640(mg/kg); Experiment I; not active. In kind it is functional.
The subject of experiment [10] is Mus musculus. The experiment in a line: Mean survival time of the treated mice (Mus musculus) beyond that of the control animals against Plasmodium berghei at dose 640(mg/kg); Experiment II; Survival beyond 60 days is considered curative (C). It is filed as functional.
Experiment [11] deals with Mus musculus. The experiment in a line: Mean survival time of the treated mice (Mus musculus) beyond that of the control animals against Plasmodium berghei at dose 80(mg/kg); Experiment I. In kind it is functional.
Experiment [12] deals with Mus musculus. The experiment in a line: Mean survival time of the treated mice (Mus musculus) beyond that of the control animals against Plasmodium berghei at dose 80(mg/kg); Experiment II. It is filed as functional.
The test system of experiment [13] is Plasmodium falciparum. The experiment in a line: […] antimalarial activity against Plasmodium falciparum D6. In kind it is functional, organism-based.
Experiment [14] in a line: Resistance index is defined as the ratio of IC50 of Plasmodium falciparum(W-2) clone to IC50 of Plasmodium falciparum(D6) clone. In kind it is functional. In a few lines:
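Ratio of IC50 W-2 to IC50 D-6 for P. falciparum. […] Activity is read as inhibition of tritiated hypoxanthine uptake.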

Experiment [15] concerns Plasmodium falciparum. The experiment in a line: […] antimalarial activity against Plasmodium falciparum W-2. It is filed as functional, organism-based.
Experiment [16] has as its system Mus musculus. The experiment in a line: Mean survival time of the treated mice (Mus musculus) beyond that of the control animals against Plasmodium berghei at dose 160 (mg/kg); Experiment II; active (A). It is filed as functional.
Experiment [17] relates to Mus musculus. The experiment in a line: Mean survival time of the treated mice (Mus musculus) beyond that of the control animals against Plasmodium berghei at dose 320(mg/kg); Survival beyond 60 days is considered curative; Experiment II; Survival beyond 60 days is considered curative (C). In kind it is functional.
In experiment [18] the test system is Mus musculus. The experiment in a line: Mean survival time of the treated mice (Mus musculus) beyond that of the control animals against Plasmodium berghei at dose 640(mg/kg); Experiment I. It is filed as functional.
Another experiment relates to Plasmodium berghei. The experiment in a line: […] antimalarial activity against drug-resistant Plasmodium berghei KBG173. In kind it is functional.
Experiment [19] concerns Mus musculus. The experiment in a line: Mean survival time of the treated mice (Mus musculus) beyond that of the control animals against Plasmodium berghei at dose 320(mg/kg); Survival beyond 60 days is considered curative; Experiment I. It is filed as functional.
Experiment [20] concerns Mus musculus. The experiment in a line: Mean survival time of the treated mice (Mus musculus) beyond that of the control animals against Plasmodium berghei at dose 640(mg/kg); Experiment II; Survival beyond 60 days is considered curative (C). It is filed as functional.
Experiment [21] deals with Mus musculus. The experiment in a line: Mean survival time of the treated mice (Mus musculus) beyond that of the control animals against Plasmodium berghei at dose 160 mg/kg). It is filed as functional.
Experiment [22] relates to Mus musculus. The experiment in a line: Mean survival time of the treated mice (Mus musculus) beyond that of the control animals against Plasmodium berghei at dose 20(mg/kg). In kind it is functional.
For experiment [23], the system named is Mus musculus. The experiment in a line: Mean survival time of the treated mice (Mus musculus) beyond that of the control animals against Plasmodium berghei at dose 320(mg/kg). In kind it is functional.
Experiment [24] relates to Mus musculus. The experiment in a line: Mean survival time of the treated mice (Mus musculus) beyond that of the control animals against Plasmodium berghei at dose 40(mg/kg). In kind it is functional.
The test system of experiment [25] is Mus musculus. The experiment in a line: Mean survival time of the treated mice (Mus musculus) beyond that of the control animals against Plasmodium berghei at dose 640(mg/kg); Survival beyond 60 days is considered curative. In kind it is functional.
Experiment [26] has as its system Mus musculus. The experiment in a line: Mean survival time of the treated mice (Mus musculus) beyond that of the control animals against Plasmodium berghei at dose 80(mg/kg). It is filed as functional.

pIC50: −log10 of the molar value. Calls of active or inactive are those of the source.

The pIC50 is −log10 of the IC50, conventionally taken in molar units. Low values mean a large IC50, high ones a small IC50. For `CC1CCC2(CC1)OOC1(CCC(C)CC1)OO2` (stereo unspecified), the T-C in the experiment with Mus musculus [1] is 2.4 days; with Mus musculus [2], 3.2 days; in the experiment on Mus musculus [3] it was 0.1 days; in the experiment on Mus musculus [4] it was 0.3 days; in the experiment on Mus musculus [5] it was 1.9 days; in the experiment with Mus musculus [6], 13 days. Moreover, the T-C in the experiment on Mus musculus [7] stood at 0.4 days; with Mus musculus [8], 0.5 days; in the experiment on Mus musculus [9] it was 1 days; in the experiment with Mus musculus [10], 1 days; with Mus musculus [11], 0.1 days; in the experiment on Mus musculus [12] it was 2 days. The pIC50 in the experiment on Plasmodium falciparum [13] was 8.09; with Plasmodium falciparum [15], 7.24. Moreover, in [14], the Resistance index came out at 7.1.
As a reminder, the ED50 is the dose that gives a 50% effect, or the effect in half of the subjects. Low values mean greater potency, high ones weaker potency. `C[C@@H]1CCCCC12OOC1(CCCC[C@@H]1C)OO2` (stereo partly specified) [WR-148999]: the T-C is 9.6 days in the experiment on Mus musculus [1]; 12 days with Mus musculus [16]; 0.2 days in the experiment on Mus musculus [3]; 0.7 days in the experiment with Mus musculus [4]; 1 days in the experiment with Mus musculus [5]; 3 days in the experiment on Mus musculus [17]. Also, the T-C came out at 1.8 days in the experiment with Mus musculus [7]; 1.2 days in the experiment with Mus musculus [8]; 3 days with Mus musculus [18]; 5 days in the experiment with Mus musculus [10]; 1.6 days with Mus musculus [11]; 5 days with Mus musculus [12]. Also, the 50% effect level with Plasmodium berghei (ED50) was put at a dose of 382 mg/kg. Also, the pIC50 with Plasmodium falciparum [13] is 8.16; with Plasmodium falciparum [15] it was 8.47. In addition, in experiment [14], the Resistance index was 0.49.
Turning to `CC1CC(C)CC2(C1)OOC1(CC(C)CC(C)C1)OO2` (stereo unspecified), the T-C in the experiment with Mus musculus [1] was 5.5 days; with Mus musculus [2] it was 5.8 days; in the experiment with Mus musculus [3], 1.5 days; in the experiment with Mus musculus [4], 0.6 days; with Mus musculus [19], 1 days; with Mus musculus [6] it was 7.4 days. Also, the T-C stood at 1.3 days in the experiment with Mus musculus [7]; 1 days with Mus musculus [8]; 2 days with Mus musculus [20]; 2.4 days in the experiment with Mus musculus [11]; 3.8 days with Mus musculus [12]. In the experiment on Mus musculus [9], the T-C result was “inactive”. The negative-log IC50 (pIC50) with Plasmodium falciparum [13] was 7.30; with Plasmodium falciparum [15], 7.89. In addition, the Resistance index in [14] came out at 0.26.
On to `C[C@@H]1CC[C@H]2[C@@H](C)C(=O)O[C@@H]3O[C@@]4(C)CC[C@@H]1[C@]32OO4` [ARTEMISININ], for which the T-C with Mus musculus [21] amounted to 3.9 days; in the experiment with Mus musculus [22], 1.5 days; in the experiment on Mus musculus [23], 5.1 days; in the experiment on Mus musculus [24] it was 1.7 days; in the experiment on Mus musculus [25] it was 2 days; in the experiment on Mus musculus [26], 2.3 days. Also, the 50% effective dose (ED50) in the experiment on Plasmodium berghei stood at 607 mg/kg. Besides, the pIC50 in the experiment with Plasmodium falciparum [13] is 8.33; in the experiment with Plasmodium falciparum [15], 8.66. In addition, the Resistance index in experiment [14] amounted to 0.47.

The record behind these values is ChEMBL document CHEMBL1126302, “Dispiro-1,2,4,5-tetraoxanes: a new class of antimalarial peroxides” (J Med Chem, 1992).
